From ChEMBL document CHEMBL1147377, “Knerachelins A and B, antibacterial phenylacylphenols from Knema furfuracea” (1993)
Converted amounts (≈) assume the structure as drawn. The source made the active and inactive calls. No cut-off for these calls is given here.

Tests used:
Salmonella typhimurium = test: Antibacterial activity against Salmonella Typhimurium IPL after 24 hrs by agar dilution method; format: functional, Salmonella enterica subsp. enterica serovar Typhimurium; conditions: Salmonella enterica
How it was run: (§1)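 MIC by microplate titration in agar medium (agar dilution). Compounds dissolved in DMSO. Incubation at 37° for 24 h (the 24 h/37° conditions are stated for the bioguiding agar diffusion test against S. aureus 209 P).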

Staphylococcus aureus [1] = test: Antibacterial activity against Staphylococcus aureus V. de G. 26109 after 24 hrs by agar dilution method; format: functional; how it was run: as §1
Enterococcus faecium = test: Antibacterial activity against Enterococcus faecium ATCC 19581 after 24 hrs by agar dilution method; format: functional; conditions: ATCC 19581, 24 h; how it was run: as §1
Streptococcus pneumoniae [2] = test: Antibacterial activity against Streptococcus pneumoniae 4314-03 after 24 hrs by agar dilution method; format: functional; how it was run: as §1
Staphylococcus aureus [3] = test: Antibacterial activity against Staphylococcus aureus IP 8203 after 24 hrs by agar dilution method; format: functional; how it was run: as §1
Pseudomonas aeruginosa = test: Antibacterial activity against Pseudomonas aeruginosa IPA 237 after 24 hrs by agar dilution method; format: functional; how it was run: as §1
Streptococcus = test: Antibacterial activity against Streptococcus A Dig 7 after 24 hrs by agar dilution method; format: functional; how it was run: as §1
Staphylococcus aureus [4] = test: Antibacterial activity against Staphylococcus aureus ATCC 25923 after 24 hrs by agar dilution method; format: functional; conditions: ATCC 25923, 24 h; how it was run: as §1
Enterococcus faecalis = test: Antibacterial activity against Enterococcus faecalis ATCC 29212 after 24 hrs by agar dilution method; format: functional; conditions: ATCC 29212, 24 h; how it was run: as §1
Streptococcus pneumoniae [5] = test: Antibacterial activity against Streptococcus pneumoniae 6254.013 after 24 hrs by agar dilution method; format: functional; how it was run: as §1
Klebsiella aerogenes = test: Antibacterial activity against Enterobacter aerogenes HM12 after 24 hrs by agar dilution method; format: functional; how it was run: as §1
Staphylococcus aureus [6] = test: Antibacterial activity against Staphylococcus aureus 209P ATCC 6538 after 24 hrs by agar dilution method; format: functional; how it was run: as §1
Staphylococcus aureus [7] = test: Antibacterial activity against Staphylococcus aureus Duchaussoy after 24 hrs by agar dilution method; format: functional; how it was run: as §1
Nucleic Acid [8] = test: Induction of phiX174 replicative form 1 template DNA cleavage at 24 ug after 1 hr by propidium iodide staining; format: nucleic-acid assay
How it was run: (§2)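 Reaction at pH 7.5, 15 µl final, with 50 mM sodium cacodylate, 100 ng ΦX174 RF I DNA and CuSO4 120 µM plus sample (24 or 48 µg). Incubated 1 h at 25°, stopped with EDTA. Run on 0.8% agarose at 80 V for 1.5 h in Tris-borate pH 8.0. Stained with propidium iodide 0.5 µg/ml; form II DNA scored.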

Klebsiella pneumoniae = test: Antibacterial activity against Klebsiella pneumoniae IP 7824 caroli after 24 hrs by agar dilution method; format: functional; how it was run: as §1
Serratia marcescens = test: Antibacterial activity against Serratia marcescens Guilpin 759 after 24 hrs by agar dilution method; format: functional; how it was run: as §1
Streptococcus pneumoniae [9] = test: Antibacterial activity against Streptococcus pneumoniae 6176-23F after 24 hrs by agar dilution method; format: functional; how it was run: as §1
Escherichia coli [10] = test: Antibacterial activity against Escherichia coli NIHJ-JC2 after 24 hrs by agar dilution method; format: functional; how it was run: as §1
Escherichia coli [11] = test: Antibacterial activity against Escherichia coli V 2019 after 24 hrs by agar dilution method; format: functional; how it was run: as §1
Staphylococcus aureus [12] = test: Antibacterial activity against Staphylococcus aureus Duc after 24 hrs by agar dilution method; format: functional; how it was run: as §1
Nucleic Acid [13] = test: Induction of phiX174 replicative form 1 template DNA cleavage at 48 ug after 1 hr by propidium iodide staining; format: nucleic-acid assay; how it was run: as §2

MIC (Salmonella typhimurium)	MIC (Staphylococcus aureus [1])	MIC (Enterococcus faecium)	MIC (Streptococcus pneumoniae [2])	MIC (Staphylococcus aureus [3])	MIC (Pseudomonas aeruginosa)	MIC (Streptococcus)	MIC (Staphylococcus aureus [4])	MIC (Enterococcus faecalis)	MIC (Streptococcus pneumoniae [5])	MIC (Klebsiella aerogenes)	MIC (Staphylococcus aureus [6])	MIC (Staphylococcus aureus [7])	MIC (Klebsiella pneumoniae)	MIC (Serratia marcescens)	MIC (Streptococcus pneumoniae [9])	MIC (Escherichia coli [10])	MIC (Escherichia coli [11])	MIC (Staphylococcus aureus [12])	SMILES	also measured
> 128 µg/mL	4 µg/mL (≈ 14.8 µM)	16 µg/mL (≈ 59.2 µM)	8 µg/mL (≈ 29.6 µM)	4 µg/mL (≈ 14.8 µM)	> 128 µg/mL	4 µg/mL (≈ 14.8 µM)	4 µg/mL (≈ 14.8 µM)	16 µg/mL (≈ 59.2 µM)	8 µg/mL (≈ 29.6 µM)	> 128 µg/mL	4 µg/mL (≈ 14.8 µM)	4 µg/mL (≈ 14.8 µM)	> 128 µg/mL	> 128 µg/mL	8 µg/mL (≈ 29.6 µM)	> 128 µg/mL	> 128 µg/mL	4 µg/mL (≈ 14.8 µM)	O=C(CCCCc1ccccc1)c1c(O)cccc1O [KNERACHELIN B]	Activity (Nucleic Acid [8]): inactive
> 128 µg/mL	8 µg/mL (≈ 26.6 µM)	32 µg/mL (≈ 107 µM)	8 µg/mL (≈ 26.6 µM)	8 µg/mL (≈ 26.6 µM)	> 128 µg/mL	8 µg/mL (≈ 26.6 µM)	8 µg/mL (≈ 26.6 µM)	32 µg/mL (≈ 107 µM)	8 µg/mL (≈ 26.6 µM)	> 128 µg/mL	8 µg/mL (≈ 26.6 µM)	8 µg/mL (≈ 26.6 µM)	> 128 µg/mL	> 128 µg/mL	8 µg/mL (≈ 26.6 µM)	> 128 µg/mL	> 128 µg/mL	8 µg/mL (≈ 26.6 µM)	COc1cc(O)c(C(=O)CCCCc2ccccc2)c(O)c1 [KNERACHELIN A]	Activity (Nucleic Acid [13]): inactive
